Laboratory results from ChEMBL document CHEMBL2401625, “Synthesis and evaluation of pharmacological properties of some new xanthone derivatives with piperazine moiety” (Bioorg Med Chem Lett, 2013).
pKi: −log10 of the molar value. The source made the active and inactive calls. The calls are words filed in the database; no cut-off is given here.

Key:
Mus musculus [1] = test: Neurotoxicity in CF1 mouse assessed as minimal motor impairment at 300 mg/kg, ip after 4 hrs by rotorod test; type: toxicity, organism-based; design: dose 300 mg/kg, route intraperitoneal; settings: in vivo
In short: (§1)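 Rotarod neurotoxicity screen in mice dosed i.p. at 30, 100 or 300 mg/kg, read 0.5 or 4 h after dosing. The animal must stay on a rod rotating at 6 rpm without falling, measured 3 times within 1 min. A fall counts as minimal motor impairment. Result is recorded as impaired animals over animals used.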

Mus musculus [2] = test: Neurotoxicity in CF1 mouse assessed as minimal motor impairment at 30 mg/kg, ip after 4 hrs by rotorod test; type: toxicity, organism-based; design: dose 30 mg/kg, route intraperitoneal; settings: in vivo; in short: as §1
Mus musculus [3] = test: Neurotoxicity in CF1 mouse assessed as minimal motor impairment at 100 mg/kg, ip after 4 hrs by rotorod test; type: toxicity, organism-based; design: dose 100 mg/kg, route intraperitoneal; settings: in vivo; in short: as §1
Mus musculus [4] = test: Neurotoxicity in CF1 mouse assessed as minimal motor impairment at 300 mg/kg, ip after 0.5 hrs by rotorod test; type: toxicity, organism-based; design: dose 300 mg/kg, route intraperitoneal; settings: in vivo; in short: as §1
Mus musculus [5] = test: Neurotoxicity in CF1 mouse assessed as minimal motor impairment at 30 mg/kg, ip after 0.5 hrs by rotorod test; type: toxicity, organism-based; design: dose 30 mg/kg, route intraperitoneal; settings: in vivo; in short: as §1
Rattus norvegicus [6] = species: Rattus norvegicus; test: Displacement of [3H]CGP-12177 from beta1-adrenergic receptor in rat cerebral cortex at 50 uM after 60 mins by scintillation counting; type: tissue-based
[7] = biological target: T1, Adrenergic receptor alpha-1 (Rattus norvegicus, UniProt P15823+P23944+P43140); test: Displacement of [3H]prazosin from alpha1-adrenergic receptor in rat cerebral cortex after 30 mins by scintillation counting; type: tissue-based
T1 sequence (P15823 whole entry): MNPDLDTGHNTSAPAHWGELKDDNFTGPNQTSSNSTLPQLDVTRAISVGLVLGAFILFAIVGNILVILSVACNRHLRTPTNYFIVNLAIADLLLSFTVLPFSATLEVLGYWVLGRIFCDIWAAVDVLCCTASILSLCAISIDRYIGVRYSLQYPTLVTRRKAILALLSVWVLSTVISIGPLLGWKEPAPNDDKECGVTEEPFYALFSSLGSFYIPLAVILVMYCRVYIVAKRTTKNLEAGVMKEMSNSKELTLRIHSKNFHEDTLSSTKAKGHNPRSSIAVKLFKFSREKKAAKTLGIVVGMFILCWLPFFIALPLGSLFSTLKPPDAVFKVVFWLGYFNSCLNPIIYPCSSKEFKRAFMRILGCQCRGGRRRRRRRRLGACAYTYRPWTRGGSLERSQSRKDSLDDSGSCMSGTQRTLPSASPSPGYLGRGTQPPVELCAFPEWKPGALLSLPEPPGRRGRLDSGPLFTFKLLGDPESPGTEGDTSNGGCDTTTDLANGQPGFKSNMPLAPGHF
T1 sequence (P23944 whole entry): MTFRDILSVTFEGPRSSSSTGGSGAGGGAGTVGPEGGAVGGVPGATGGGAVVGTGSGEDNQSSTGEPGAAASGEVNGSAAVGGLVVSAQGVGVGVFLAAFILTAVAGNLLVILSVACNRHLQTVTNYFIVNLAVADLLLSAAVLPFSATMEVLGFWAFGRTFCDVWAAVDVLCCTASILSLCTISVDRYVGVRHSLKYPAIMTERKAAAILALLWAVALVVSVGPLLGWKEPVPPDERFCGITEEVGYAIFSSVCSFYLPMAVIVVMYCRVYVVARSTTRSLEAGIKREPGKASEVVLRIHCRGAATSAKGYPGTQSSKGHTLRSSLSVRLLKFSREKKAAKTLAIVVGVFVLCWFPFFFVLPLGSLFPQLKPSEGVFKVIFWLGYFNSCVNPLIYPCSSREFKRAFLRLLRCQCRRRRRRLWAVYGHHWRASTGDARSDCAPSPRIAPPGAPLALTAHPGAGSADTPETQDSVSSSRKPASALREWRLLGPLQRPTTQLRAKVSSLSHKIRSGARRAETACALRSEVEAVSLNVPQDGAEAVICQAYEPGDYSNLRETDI
T1 sequence (P43140 whole entry): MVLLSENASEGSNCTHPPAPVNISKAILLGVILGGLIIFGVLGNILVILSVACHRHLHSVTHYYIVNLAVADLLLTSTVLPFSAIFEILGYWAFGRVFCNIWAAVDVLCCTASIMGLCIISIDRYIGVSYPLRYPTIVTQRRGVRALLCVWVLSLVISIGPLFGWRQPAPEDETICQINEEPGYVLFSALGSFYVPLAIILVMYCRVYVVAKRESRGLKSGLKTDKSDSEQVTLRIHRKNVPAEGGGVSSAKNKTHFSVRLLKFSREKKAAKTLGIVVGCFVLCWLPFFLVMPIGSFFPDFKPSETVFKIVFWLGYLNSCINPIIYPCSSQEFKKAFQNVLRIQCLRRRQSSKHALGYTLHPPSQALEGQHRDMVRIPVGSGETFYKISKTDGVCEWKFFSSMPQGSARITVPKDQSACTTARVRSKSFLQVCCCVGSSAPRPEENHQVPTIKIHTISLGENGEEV
In short: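 Radioligand binding on rat brain tissue membranes, run in 96-well format. [3H]prazosin was used for α1 (n = 2) and [3H]CGP-12177 for β1 (n = 2). Ki was calculated by the Cheng–Prusoff equation.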

[8] = biological target: 5-hydroxytryptamine receptor 7 (Homo sapiens, UniProt P34969); test: Displacement of [3H]5-CT from human 5HT7b receptor expressed in HEK293 cells after 1 hr; type: cell-based
Sequence of 5-hydroxytryptamine receptor 7 (P34969 whole entry): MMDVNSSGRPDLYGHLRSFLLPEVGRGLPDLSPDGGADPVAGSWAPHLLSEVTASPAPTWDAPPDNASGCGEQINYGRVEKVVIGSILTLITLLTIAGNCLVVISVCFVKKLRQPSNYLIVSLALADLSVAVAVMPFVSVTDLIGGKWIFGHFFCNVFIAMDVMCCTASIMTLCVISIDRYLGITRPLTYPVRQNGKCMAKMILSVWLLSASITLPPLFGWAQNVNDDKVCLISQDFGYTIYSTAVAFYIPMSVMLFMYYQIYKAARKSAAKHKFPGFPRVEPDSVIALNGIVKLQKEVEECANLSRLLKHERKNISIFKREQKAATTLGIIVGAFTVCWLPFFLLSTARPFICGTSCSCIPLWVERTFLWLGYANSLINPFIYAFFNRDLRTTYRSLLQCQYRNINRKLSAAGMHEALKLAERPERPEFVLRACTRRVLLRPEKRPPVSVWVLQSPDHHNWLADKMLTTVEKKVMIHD

[9] = biological target: 5-hydroxytryptamine receptor 6 (Homo sapiens, UniProt P50406); test: Displacement of [3H]LSD from human 5HT6 receptor expressed in HEK293 cells after 1 hr; type: cell-based
Sequence of 5-hydroxytryptamine receptor 6 (P50406 whole entry): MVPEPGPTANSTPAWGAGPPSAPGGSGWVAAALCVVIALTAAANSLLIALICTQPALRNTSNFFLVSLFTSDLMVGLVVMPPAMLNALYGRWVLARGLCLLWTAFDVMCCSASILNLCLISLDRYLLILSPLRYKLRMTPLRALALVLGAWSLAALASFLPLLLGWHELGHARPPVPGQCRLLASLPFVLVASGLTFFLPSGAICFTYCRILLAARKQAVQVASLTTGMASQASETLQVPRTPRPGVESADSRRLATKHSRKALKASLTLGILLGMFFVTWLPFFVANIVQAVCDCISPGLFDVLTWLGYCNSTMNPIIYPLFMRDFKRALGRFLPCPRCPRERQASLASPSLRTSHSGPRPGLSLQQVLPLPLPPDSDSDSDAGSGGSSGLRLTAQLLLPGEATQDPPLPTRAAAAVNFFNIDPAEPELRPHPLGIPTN

[10] = biological target: T2, 5-hydroxytryptamine receptor 1A (Homo sapiens, UniProt P08908); test: Displacement of [3H]8-OH-DPAT from human 5HT1A receptor expressed in HEK293 cells after 1 hr; type: cell-based
T2 sequence (P08908 whole entry): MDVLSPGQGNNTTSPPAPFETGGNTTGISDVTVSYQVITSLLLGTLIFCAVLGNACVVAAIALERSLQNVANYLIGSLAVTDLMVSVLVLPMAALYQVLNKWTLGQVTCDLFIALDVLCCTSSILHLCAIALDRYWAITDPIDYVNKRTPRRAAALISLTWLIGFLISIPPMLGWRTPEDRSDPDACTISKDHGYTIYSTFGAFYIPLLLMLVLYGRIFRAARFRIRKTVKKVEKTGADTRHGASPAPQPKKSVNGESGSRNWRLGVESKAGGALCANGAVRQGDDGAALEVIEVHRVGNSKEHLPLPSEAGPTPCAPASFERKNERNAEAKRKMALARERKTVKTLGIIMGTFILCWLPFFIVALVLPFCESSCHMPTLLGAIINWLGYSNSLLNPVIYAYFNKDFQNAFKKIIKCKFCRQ

Rattus norvegicus [11] = test: Neurotoxicity in Sprague-Dawley rat assessed as minimal motor impairment at 30 mg/kg, po after 1 hr by rotorod test; settings: in vivo
Rattus norvegicus [12] = test: Neurotoxicity in Sprague-Dawley rat assessed as minimal motor impairment at 30 mg/kg, po after 4 hrs by rotorod test; settings: in vivo
Rattus norvegicus [13] = test: Neurotoxicity in Sprague-Dawley rat assessed as minimal motor impairment at 30 mg/kg, po after 2 hrs by rotorod test; settings: in vivo
Rattus norvegicus [14] = test: Neurotoxicity in Sprague-Dawley rat assessed as minimal motor impairment at 30 mg/kg, po after 0.5 hrs by rotorod test; settings: in vivo
Rattus norvegicus [15] = test: Neurotoxicity in Sprague-Dawley rat assessed as minimal motor impairment at 30 mg/kg, po after 0.25 hrs by rotorod test; settings: in vivo
[16] = Displacement of [3H]CGP-12177 from beta1-adrenergic receptor in rat cerebral cortex after 60 mins by scintillation counting; type: tissue-based
In short: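 Radioligand binding on rat brain tissue membranes, run in 96-well format. Ki was calculated by the Cheng–Prusoff equation.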

SMILES | Activity (Mus musculus [1]) | Activity (Mus musculus [2]) | Activity (Mus musculus [3]) | Activity (Mus musculus [4]) | Activity (Mus musculus [5]) | inhibition (Rattus norvegicus [6]) | Ki [7] | pKi [8] | pKi [9] | pKi [10] | Activity (Rattus norvegicus [11]) | Activity (Rattus norvegicus [12]) | Activity (Rattus norvegicus [13]) | Activity (Rattus norvegicus [14]) | Activity (Rattus norvegicus [15]) | pKi [16]
COc1ccc2c(=O)c3cc(CN4CCN(c5ccccc5OC)CC4)ccc3oc2c1 | Non-toxic | Non-toxic | Non-toxic | Non-toxic | Non-toxic |  |  |  |  |  |  |  |  |  |  | 
CN1CCN(Cc2cccc3c(=O)c4ccc(Cl)cc4oc23)CC1.Cl.Cl.Cl |  |  |  |  |  | inactive | 0.65 µM | 4.98 | 4.71 | 4.87 |  |  |  |  |  | 
COc1ccc2c(=O)c3cc(CN4CCN(C)CC4)ccc3oc2c1 |  | Non-toxic | Non-toxic | Toxic | Non-toxic |  |  |  |  |  | Non-toxic | Non-toxic | Non-toxic | Non-toxic | Non-toxic | 
COc1ccc2c(=O)c3cc(CN4CCN(Cc5ccccc5)CC4)ccc3oc2c1.Cl.Cl |  |  |  |  |  |  | 0.31 µM | 4.87 | 5.05 | 5.78 |  |  |  |  |  | 
COc1ccc2c(=O)c3cc(CN4CCN(c5ccccc5OC)CC4)ccc3oc2c1.Cl |  |  |  |  |  |  | 0.38 µM | 5.94 | 4.87 | 6.37 |  |  |  |  |  | < 4.52
